Assay results taken from ChEMBL document CHEMBL1135065, “2-(anilinomethyl)imidazolines as alpha1A adrenergic receptor agonists: 2'-heteroaryl and 2'-oxime ether series” (Bioorg Med Chem Lett, 2002).

Assays:
[1] = target: T1, Alpha-1B adrenergic receptor (Homo sapiens, UniProt P35368); experiment: In vitro activation of human Alpha-1B receptor expressed in rat-1 fibroblasts via calcium mobilization through the Gq coupled PLC pathway as functional assay
T1 sequence (P35368 whole entry): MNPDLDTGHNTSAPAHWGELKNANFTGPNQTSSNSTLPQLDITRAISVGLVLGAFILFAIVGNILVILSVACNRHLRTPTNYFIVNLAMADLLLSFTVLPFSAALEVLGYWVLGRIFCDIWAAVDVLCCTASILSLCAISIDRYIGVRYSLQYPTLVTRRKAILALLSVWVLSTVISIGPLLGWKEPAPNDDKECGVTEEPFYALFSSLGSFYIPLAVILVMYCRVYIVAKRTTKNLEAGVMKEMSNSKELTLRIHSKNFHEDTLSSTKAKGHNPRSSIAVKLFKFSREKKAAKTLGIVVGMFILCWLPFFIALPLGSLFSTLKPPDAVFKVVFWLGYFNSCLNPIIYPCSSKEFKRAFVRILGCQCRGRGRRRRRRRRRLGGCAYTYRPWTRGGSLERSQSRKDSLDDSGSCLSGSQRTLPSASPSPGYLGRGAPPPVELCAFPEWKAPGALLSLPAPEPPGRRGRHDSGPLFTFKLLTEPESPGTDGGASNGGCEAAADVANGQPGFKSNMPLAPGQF

[2] = target: T2, Alpha-1A adrenergic receptor (Homo sapiens, UniProt P35348); experiment: In vitro activation of human alpha-1A receptor expressed in rat-1 fibroblasts via calcium mobilization through the Gq coupled PLC pathway as functional assay
T2 sequence (P35348 whole entry): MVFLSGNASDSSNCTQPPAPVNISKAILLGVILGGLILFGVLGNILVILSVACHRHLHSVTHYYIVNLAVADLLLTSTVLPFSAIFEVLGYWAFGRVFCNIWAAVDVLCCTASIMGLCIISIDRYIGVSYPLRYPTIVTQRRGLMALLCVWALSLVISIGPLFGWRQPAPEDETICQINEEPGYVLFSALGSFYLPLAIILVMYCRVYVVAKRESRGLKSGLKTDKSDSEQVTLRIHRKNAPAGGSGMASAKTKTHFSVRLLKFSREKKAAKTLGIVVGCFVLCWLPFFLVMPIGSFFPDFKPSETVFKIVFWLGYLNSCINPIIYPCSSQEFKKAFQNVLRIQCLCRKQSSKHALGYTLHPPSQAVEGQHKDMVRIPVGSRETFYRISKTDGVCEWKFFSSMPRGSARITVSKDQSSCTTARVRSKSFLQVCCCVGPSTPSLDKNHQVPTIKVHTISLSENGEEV
Method in brief: (§1)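 Calcium mobilization via Gq/PLC was read by FLIPR with Calcium Green fluorescent dye. Eleven-point concentration–response curves, top concentration typically 5 µM, expressed as percent of the 40 µM phenylephrine response. Values are pEC50 and % maximal response, mean of at least two experiments.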

[3] = target: T3, Alpha-1A adrenergic receptor (Homo sapiens) (UniProt P35348); experiment: In vitro human alpha-1A receptor activation determined via calcium mobilization through the Gq coupled PLC pathway in rat-1 fibroblasts as percent maximum of phenylephrine response; format: functional
T3 sequence (whole entry): T2 sequence (P35348 whole entry)
Method in brief: as §1, with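 “Human α1A (clone #137–12) or α1D (clone #16–7) adrenoceptor stably expressed in Rat-1 fibroblasts. Calcium mobilization” for “Calcium mobilization”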

[4] = target: T4, Alpha-1D adrenergic receptor (Homo sapiens, UniProt P25100); experiment: In vitro activation of human alpha-1D receptor expressed in rat-1 fibroblasts via calcium using mobilization through the Gq coupled PLC pathway as functional assay; method in brief: as §1
T4 sequence (P25100 whole entry): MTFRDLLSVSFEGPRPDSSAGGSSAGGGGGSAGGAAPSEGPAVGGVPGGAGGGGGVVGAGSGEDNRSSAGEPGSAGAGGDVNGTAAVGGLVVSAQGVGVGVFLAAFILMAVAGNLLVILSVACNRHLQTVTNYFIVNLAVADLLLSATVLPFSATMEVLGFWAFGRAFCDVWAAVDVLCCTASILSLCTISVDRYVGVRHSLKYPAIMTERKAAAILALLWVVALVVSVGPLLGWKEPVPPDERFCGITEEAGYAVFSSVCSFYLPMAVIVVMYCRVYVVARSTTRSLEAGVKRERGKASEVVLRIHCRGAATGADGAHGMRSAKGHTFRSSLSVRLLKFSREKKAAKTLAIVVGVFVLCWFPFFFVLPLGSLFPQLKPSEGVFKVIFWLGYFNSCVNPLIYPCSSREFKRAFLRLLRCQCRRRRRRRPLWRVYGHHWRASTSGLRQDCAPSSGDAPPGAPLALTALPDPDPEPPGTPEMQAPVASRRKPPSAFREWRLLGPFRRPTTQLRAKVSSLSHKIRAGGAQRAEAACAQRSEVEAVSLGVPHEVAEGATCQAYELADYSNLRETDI

[5] = target: T4, Alpha-1D adrenergic receptor; experiment: In vitro binding affinity against human Alpha-1D adrenergic receptor expressed in rat-1 fibroblasts
Method in brief: (§2)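 Radioligand binding on membranes from Rat-1 fibroblasts expressing human α1A, α1B or α1D adrenoceptor. Affinity reported as pIC50, mean of at least two experiments.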

[6] = target: T2, Alpha-1A adrenergic receptor; experiment: In vitro binding affinity against human Alpha-1A adrenergic receptor expressed in rat-1 fibroblasts cells; format: cell-based, Fibroblast; method in brief: as §2
[7] = target: T1, Alpha-1B adrenergic receptor; experiment: In vitro binding affinity against human Alpha-1B adrenergic receptor expressed in rat-1 fibroblasts; method in brief: as §2

Structure (SMILES) | EC50 [1] [nM] | EC50 [2] [nM] | Max [3] [%] | EC50 [4] [nM] | IC50 [5] [nM] | IC50 [6] [nM] | IC50 [7] [nM]
CC/C(=N\OC)c1ccccc1NCC1=NCCN1 | > 100000 | 3.31 | 112 | > 100000 | – | – | –
Cc1ncoc1-c1ccccc1NCC1=NCCN1 | > 100000 | 15.1 | – | > 100000 | 347 | 191 | 324
c1ccc(-c2cnco2)c(NCC2=NCCN2)c1 | > 5010 | 17.4 | – | > 5010 | 295 | 457 | 229
Cc1nc(-c2ccccc2NCC2=NCCN2)cs1 | 69.2 | 4.47 | – | > 5010 | – | – | –
Cc1nc(-c2ccccc2NCC2=NCCN2)no1 | 676 | 724 | – | > 5010 | – | – | –
CCO/N=C(\C)c1ccccc1NCC1=NCCN1 | > 5010 | 52.5 | 102 | > 5010 | – | – | –
Nc1nccc(-c2ccccc2NCC2=NCCN2)n1 | > 5010 | 42.7 | – | 28.8 | – | – | –
c1ccc(-c2ccccc2NCC2=NCCN2)nc1 | 30.2 | 6.76 | – | 41.7 | 117 | 81.3 | 589
CC/C(=N/OC)c1ccccc1NCC1=NCCN1 | > 5010 | 87.1 | 141 | > 5010 | – | – | –
CO/N=C/c1ccccc1NCC1=NCCN1 | > 5010 | 51.3 | 94 | > 5010 | 42.7 | 282 | 162
Cc1ccc(-c2ccccc2NCC2=NCCN2)o1 | 46.8 | 2.69 | – | > 2000 | – | – | –
c1ccc(-c2cnoc2)c(NCC2=NCCN2)c1 | > 100000 | 45.7 | – | > 100000 | – | – | –
Cc1cc(-c2ccccc2NCC2=NCCN2)on1 | 95.5 | 38.9 | – | > 100000 | – | – | –
c1ccc(-c2ncco2)c(NCC2=NCCN2)c1 | 1.62 | 0.661 | – | 5.01 | 40.7 | 45.7 | 447
c1csc(-c2ccccc2NCC2=NCCN2)c1 | 5.75 | 2.24 | – | 18.2 | – | – | –
c1ccc(-c2cnccn2)c(NCC2=NCCN2)c1 | 339 | 4.57 | – | 182 | – | – | –
Cc1ncc(-c2ccccc2NCC2=NCCN2)o1 | > 5010 | 110 | – | > 5010 | – | – | –
Cc1nc(-c2ccccc2NCC2=NCCN2)co1 | > 5010 | 324 | – | > 5010 | – | – | –
Cc1ccc(-c2ccccc2NCC2=NCCN2)s1 | > 100000 | 36.3 | – | > 100000 | – | – | –
c1coc(-c2ccccc2NCC2=NCCN2)c1 | 6.31 | 0.468 | – | 16.2 | – | – | –
c1cnc(-c2ccccc2NCC2=NCCN2)nc1 | 77.6 | 10 | – | 81.3 | 417 | 191 | 2190
Cc1cccnc1-c1ccccc1NCC1=NCCN1 | > 100000 | 24.5 | – | > 100000 | – | – | –
FC(F)(F)c1cccnc1-c1ccccc1NCC1=NCCN1 | > 100000 | 676 | – | > 100000 | – | – | –
Cc1ccsc1-c1ccccc1NCC1=NCCN1 | 112 | 0.851 | – | 49 | – | – | –
Cc1noc(-c2ccccc2NCC2=NCCN2)n1 | > 5010 | 661 | – | > 5010 | – | – | –
CO/N=C(\C)c1ccccc1NCC1=NCCN1 | > 5010 | 20.9 | 92 | > 5010 | – | – | –
c1ccc(-c2ccno2)c(NCC2=NCCN2)c1 | 3.72 | 0.794 | – | 2.88 | 38 | 35.5 | 132
